Measurements taken from paper PMC3253719 (Anesthesia and Analgesia, 2010).
Where two headings read alike, the source gives them in different places.

Assays:
[1] = tested on: rodents with spinal nerve ligation; conditions: cited from earlier work
[2] = tested on: mouse CB2 receptors; conditions: cited from earlier work
[3] = biological target: T1, human CB2 receptor (Homo sapiens, UniProt P34972); conditions: cited from earlier work
[4] = tested on: rat CB2 receptors; conditions: cited from earlier work
[5] = biological target: T1, human CB2 receptor; conditions: cited from earlier work; remark: listed apart in the source
[6] = biological target: T1, human CB2 receptor; conditions: cited from earlier work; remark: listed apart in the source
[7] = biological target: T1, human CB2 receptor; conditions: cited from earlier work; remark: listed apart in the source
[8] = tested on: human CB2 receptors; conditions: cited from earlier work
[9] = tested on: rat CB2 receptors; conditions: cited from earlier work; remark: listed apart in the source
[10] = biological target: T2, rat CB2 receptor (Rattus norvegicus, UniProt Q9QZN9); assay: cAMP activation assay, rat CB2; assay type: cell-based
T2 sequence (Q9QZN9 1-360): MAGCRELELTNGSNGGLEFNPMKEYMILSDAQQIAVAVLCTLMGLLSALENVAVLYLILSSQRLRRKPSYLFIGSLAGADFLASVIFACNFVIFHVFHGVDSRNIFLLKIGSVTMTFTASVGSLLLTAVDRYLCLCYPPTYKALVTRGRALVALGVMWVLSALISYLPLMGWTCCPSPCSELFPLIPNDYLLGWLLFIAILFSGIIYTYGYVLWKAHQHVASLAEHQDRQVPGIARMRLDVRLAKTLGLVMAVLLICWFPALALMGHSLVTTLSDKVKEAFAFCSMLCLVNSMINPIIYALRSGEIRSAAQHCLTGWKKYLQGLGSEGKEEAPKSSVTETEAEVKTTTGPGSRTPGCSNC

[11] = biological target: T2, rat CB2 receptor; assay: GTPγ[35S] functional assay, rat CB2; assay type: biochemical
[12] = tested on: rats with spinal nerve ligation; assay: Tactile allodynia, lumbar 5-6 spinal nerve ligation neuropathic pain model; assay type: in vivo, rat; conditions: for Effect on tactile allodynia: several doses
Summary of the method: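 Male Sprague-Dawley rats (120–150 g). Under isoflurane in 100% O2, the left L6 transverse process was removed and the left L5 and L6 spinal nerves were tightly ligated with 6-0 silk. Neuropathy was confirmed by daily von Frey paw-withdrawal thresholds after ≥30 min acclimation on wire mesh. Compounds were given IP; AM630 (5 mg/kg IP) was given 15 min before the test compound. n = 6–12 per group.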

[13] = tested on: naïve rats; assay: Open-field chamber testing; assay type: in vivo, rat; conditions: 1 mg/kg IP
[14] = tested on: naïve rats; conditions: 15 mg/kg IP; historical data ref 24; cited from earlier work
[15] = biological target: T2, rat CB2 receptor; assay: Radioligand competitive binding assay, rat CB2
[16] = biological target: T3, rat CB1 receptor (Rattus norvegicus, UniProt P20272); assay: GTPγ[35S] functional assay, rat CB1; assay type: biochemical
[17] = tested on: paclitaxel-treated CB2^−/− mice; assay: Tactile allodynia, paclitaxel-induced neuropathic pain model in CB2^−/− mice; assay type: in vivo, mouse; conditions: 10 mg/kg IP
Summary of the method: (§1)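 Male CB2+/+ or CB2−/− mice (20–25 g), bred and genotyped in-house, were used in a paclitaxel-induced neuropathy model. Once allodynia was established, the test compound was given at 10 mg/kg IP. Tactile paw-withdrawal thresholds were measured with von Frey filaments after ≥30 min acclimation on a wire-mesh floor; n = 5 per group.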

[18] = biological target: T3, rat CB1 receptor; assay: Radioligand competitive binding assay, rat CB1
[19] = biological target: T3, rat CB1 receptor; assay: cAMP activation assay, rat CB1; assay type: cell-based
[20] = tested on: rat CB2 receptors; assay: Erk1/2; assay type: cell-based
[21] = biological target: T4, human CB1 receptor (Homo sapiens, UniProt P21554); assay: GTPγ[35S] functional assay, human CB1; assay type: biochemical
[22] = tested on: paclitaxel-treated CB2^+/+ mice; assay: Tactile allodynia, paclitaxel-induced neuropathic pain model in CB2^+/+ mice; assay type: in vivo, mouse; conditions: 10 mg/kg IP
Summary of the method: as §1

[23] = biological target: T4, human CB1 receptor; assay: Radioligand competitive binding assay, human CB1; conditions: Mean Ki Human CB1, [3H]CP 55,940 was used (footnote b)
[24] = biological target: T1, human CB2 receptor; assay: Radioligand competitive binding assay, human CB2
[25] = tested on: paclitaxel-treated rats; assay: Tactile allodynia, paclitaxel-induced neuropathic pain model in rats; assay type: in vivo, rat; conditions: IP
Summary of the method: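 Male Sprague-Dawley rats (120–150 g) received paclitaxel 1.0 mg/kg IP daily for 4 days (cumulative 4 mg/kg) in 10% Cremophor EL in saline, 1 mL/kg. Baseline was taken on day 0, then daily von Frey hind-paw thresholds (≥30 min acclimation on wire mesh) until neuropathy was confirmed. The test compound was given IP, compared with vehicle-treated rats; n = 5 per group. Values were expressed as %MPE and AUC.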

[26] = biological target: T1, human CB2 receptor; assay: GTPγ[35S] functional assay, human CB2; assay type: biochemical
[27] = tested on: central nervous system; conditions: IP; cited from earlier work

T1 sequence (P34972 whole entry): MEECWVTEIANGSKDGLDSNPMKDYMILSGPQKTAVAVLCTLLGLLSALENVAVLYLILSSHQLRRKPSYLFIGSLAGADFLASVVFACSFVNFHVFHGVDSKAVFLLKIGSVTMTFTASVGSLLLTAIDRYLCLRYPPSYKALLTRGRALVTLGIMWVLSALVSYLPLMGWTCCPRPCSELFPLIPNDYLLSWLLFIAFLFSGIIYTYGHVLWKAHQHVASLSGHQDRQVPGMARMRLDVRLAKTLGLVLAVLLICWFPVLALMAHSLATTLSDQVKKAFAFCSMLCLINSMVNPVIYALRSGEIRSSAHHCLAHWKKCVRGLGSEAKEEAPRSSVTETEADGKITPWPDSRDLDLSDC
T3 sequence (P20272 whole entry): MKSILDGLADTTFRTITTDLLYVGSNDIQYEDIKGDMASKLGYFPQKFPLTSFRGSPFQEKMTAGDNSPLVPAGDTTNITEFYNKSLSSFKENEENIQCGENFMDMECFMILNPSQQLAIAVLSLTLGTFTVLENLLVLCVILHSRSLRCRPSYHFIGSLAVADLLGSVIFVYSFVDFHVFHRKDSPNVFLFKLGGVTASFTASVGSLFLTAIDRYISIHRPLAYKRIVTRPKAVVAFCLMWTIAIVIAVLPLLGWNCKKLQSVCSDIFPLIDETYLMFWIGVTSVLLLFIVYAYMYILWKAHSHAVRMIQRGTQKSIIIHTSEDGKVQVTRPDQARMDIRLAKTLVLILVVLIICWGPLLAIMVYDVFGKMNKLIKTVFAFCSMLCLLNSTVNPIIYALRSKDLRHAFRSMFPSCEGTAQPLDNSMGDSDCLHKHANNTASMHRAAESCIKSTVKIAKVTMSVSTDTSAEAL
T4 sequence (P21554 whole entry): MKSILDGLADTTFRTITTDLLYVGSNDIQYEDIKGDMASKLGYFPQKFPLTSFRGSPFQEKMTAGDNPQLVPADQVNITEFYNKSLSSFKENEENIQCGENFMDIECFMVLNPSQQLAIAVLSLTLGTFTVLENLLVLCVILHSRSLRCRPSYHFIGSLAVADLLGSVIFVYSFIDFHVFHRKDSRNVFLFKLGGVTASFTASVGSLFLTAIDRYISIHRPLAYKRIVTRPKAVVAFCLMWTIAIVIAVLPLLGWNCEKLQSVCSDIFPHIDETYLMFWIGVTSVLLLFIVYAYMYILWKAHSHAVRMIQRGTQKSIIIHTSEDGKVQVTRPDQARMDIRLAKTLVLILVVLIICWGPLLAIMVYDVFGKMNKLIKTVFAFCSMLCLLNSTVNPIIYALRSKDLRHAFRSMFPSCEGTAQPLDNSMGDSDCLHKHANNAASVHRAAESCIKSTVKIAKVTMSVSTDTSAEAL

CN1CCCCC1Cn1cc(C(=O)c2cc([N+](=O)[O-])ccc2I)c2ccccc21 (centres unmarked) [AM1241, (2-iodo-5-nitrophenyl)-[1-(1-methylpiperidin-2-ylmethyl)-1H-indol-3-yl]methanone]
Effect on tactile allodynia [1]: attenuated tactile allodynia in a dose-related manner | Functional behaviour in cAMP inhibition assays, mouse CB2 [2]: inverse agonist | Functional behaviour in fluorometric image plate reader functional assays [3]: apparent antagonist | Functional behaviour in cAMP inhibition assays, rat CB2 [4]: inverse agonist | Functional behaviour in cAMP inhibition assays, human CB2 [5]: agonist | Functional behaviour in cyclase assays [6]: neutral antagonist | Functional behaviour in cyclase assays at lower forskolin concentrations ([6]; lower forskolin concentrations): agonist | Functional behaviour in Erk activation assays [7]: apparent agonist

COc1ccc2c(c1)c(CCN1CCOCC1)c(C)n2C(=O)c1cccc(Cl)c1Cl [L768242]
Functional character at human CB2 [8]: protean agonists | Functional character at rat CB2 [9]: protean agonists

CCCCCCC(C)(C)c1ccc([C@@H]2C[C@H](O)CC[C@H]2CCCO)c(O)c1 [CP 55,940, reference compound]
Functional behaviour in cAMP activation assay, rat CB2 [10]: strong agonist activity | cAMP activation assays Rat CB2 Emax ([10]; forskolin 10 µM, NA = not active at 1 µM): 100% | Functional behaviour in GTPγ[35S] assay, rat CB2 [11]: agonist activity | EC50 ([11]; read-out: GTPγ[35S] functional assays Rat CB2 EC50, agonism): 2.3 ± 1.8 nM | GTPγ[35S] functional assays Rat CB2 Emax ([11]; relative to efficacy of CP 55,940): 112%

COc1ccc(C(=O)c2c(C)n(CCN3CCOCC3)c3cc(I)ccc23)cc1 [AM630, reference compound]
Effect on paw withdrawal threshold, given alone ([12]; 5 mg/kg IP): had no effect

O=C(CCCN1CCC(O)(c2ccc(Cl)cc2)CC1)c1ccc(F)cc1 [haloperidol]
Effect on exploratory behavior (distance traveled, ambulatory time, vertical movements, zone entries) [13]: significantly decreased exploratory behavior

CCCCCCN1C(=O)/C(=N\NC(=O)c2ccccc2)c2ccccc21 [MDA19, N′-[(3Z)-1-(1-hexyl)-2-oxo-1,2-dihydro-3H-indol-3-ylidene]benzohydrazide]
Effect on exploratory behavior (distance traveled, ambulatory time, vertical movements, zone entries) [14]: had no effect on exploratory behavior | Ki [15]: 16.3 ± 2.1 nM | Affinity ratio rat CB2 over rat CB1 ([15]; from Ki values): ~70 fold | EC50 [16]: 427 ± 35 nM | Functional behaviour in GTPγ[35S] assay, rat CB1 [16]: agonist | Emax ([16]; read-out: GTPγ[35S] functional assays Rat CB1 Emax): 54% | Functional behaviour in cAMP activation assay, rat CB2 [10]: no activity | Effect on mechanical allodynia [17]: had no effect | Ki [18]: 1130 ± 574 nM | EC50 [11]: 19.7 ± 14 nM | Functional behaviour in GTPγ[35S] assay, rat CB2 [11]: inverse agonist | Emax ([11]; read-out: GTPγ[35S] functional assays Rat CB2 Emax): -42% | Antiallodynic effects compared with 1 mg/kg WIN 55,212-2 IP ([12]; 15 mg/kg IP): not significantly different | Antiallodynic effect, area under the curve ([12]; 15 mg/kg versus 5 mg/kg or vehicle): significantly (P < 0.01) greater antiallodynic effect | Effect on tactile allodynia ([12]; IP): attenuated tactile allodynia in a dose-related manner | Antiallodynic effect after pretreatment with AM630 ([12]; MDA19 10 mg/kg IP, AM630 5 mg/kg IP 15 minutes before, P < 0.05): significantly reversed | Efficacy in attenuating tactile allodynia ([12]; after a 15 mg/kg dose IP): 70% ± 10% | EC50 [19]: 814 ± 83 nM | Functional behaviour in cAMP activation assay, rat CB1 [19]: agonist | Emax ([19]; read-out: cAMP activation assays Rat CB1 Emax): 89% | Activation of Erk1/2 after PTX ([20]; 200 ng/mL PTX 16 hours before 10 µM MDA19): blocked | Functional behaviour in Erk1/2 activation (phosphorylation of Erk1/2) ([20]; 10 µM, 30 minutes, CHO-rCB2 cells): behaved as an agonist and induced phosphorylation of Erk1/2 | Activation of Erk1/2 after AM630 ([20]; 20 µM AM630 30 minutes before 10 µM MDA19): blocked | EC50 [21]: 922 ± 56 nM | Functional behaviour in GTPγ[35S] assay, human CB1 [21]: agonist | Emax ([21]; read-out: GTPγ[35S] functional assays Human CB1 Emax): 64.5% | Effect on mechanical allodynia [22]: suppressed mechanical allodynia | Time of peak effect for reversing mechanical allodynia [22]: 30 min | Ki [23]: 150 nM | Ki [24]: 43.3 ± 10.3 nM | Effect on mechanical allodynia ([25]; versus vehicle-treated rats): suppressed mechanical allodynia | %MPE paw withdrawal threshold AUC versus vehicle ([25]; n = 5 per group): significantly different (P < 0.05) | EC50 [26]: 83 ± 19 nM | Functional behaviour in GTPγ[35S] assay, human CB2 [26]: agonist | Emax ([26]; read-out: GTPγ[35S] functional assays Human CB2 Emax): 65.4%

CN1CCCCC1Cn1cc(C(=O)c2cc([N+](=O)[O-])ccc2I)c2ccccc21 (single isomer, unassigned; (+)) [(+)AM1241]
Functional character at human CB2 [8]: protean agonists | Functional character at rat CB2 [9]: protean agonists

Cc1c(C(=O)c2cccc3ccccc23)c2cccc3c2n1[C@H](CN1CCOCC1)CO3 [WIN 55,212-2, reference compound]
Adverse effects ([12]; 3 mg/kg IP): immobility and increased sensitivity to noise and handling | Effect on tactile allodynia ([12]; IP): attenuated tactile allodynia in a dose-related manner | ED50 tactile allodynia ([12]; IP, at 15 minutes, 95% CI = 0.5–0.9 mg/kg): 0.7 mg/kg | Doses with adverse effects in the central nervous system [27]: > 1 mg/kg | Effect on exploratory behavior (distance traveled, ambulatory time, vertical movements, zone entries) [13]: significantly decreased exploratory behavior
